Assay [1] addresses Serine/threonine-protein kinase PAK 3 (Homo sapiens) (UniProt O75914). Put plainly: Inhibition of wild-type human full length PAK3 (M1 to R544 residues) expressed in Escherichia coli BL21 assessed as residual activity at 1000 nM after 30 mins by Kinomescan method relative to control. The method, boiled down: (§1)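 Single-concentration screen at 1 µM across a 456-kinase KINOMEscan panel. The read-out is Percent Control for each kinase.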

Assay [2] deals with Mitogen-activated protein kinase kinase kinase kinase 5 (Homo sapiens) (UniProt Q9Y4K4). Put plainly: Inhibition of wild-type human partial length MAP4K5 (M1 to P297 residues) expressed in Escherichia coli BL21 assessed as residual activity at 1000 nM after 30 mins by Kinomescan method relative to control.
Assay [3] has as its target Proto-oncogene tyrosine-protein kinase receptor Ret (Homo sapiens) (UniProt P07949). Put plainly: Inhibition of wild-type human partial length RET (E713 to D1014 residues) expressed in Escherichia coli BL21 assessed as residual activity at 1000 nM after 30 mins by Kinomescan method relative to control.
The target of assay [4] is Tyrosine-protein kinase FRK (Homo sapiens) (UniProt P42685). Put plainly: Inhibition of wild-type human partial length FRK (A215 to F503 residues) expressed in Escherichia coli BL21 assessed as residual activity at 1000 nM after 30 mins by Kinomescan method relative to control.
Assay [5] concerns the target Activated CDC42 kinase 1 (Homo sapiens) (UniProt Q07912). Put plainly: Inhibition of wild-type human partial length TNK2 (S159 to D474 residues) expressed in Escherichia coli BL21 assessed as residual activity at 1000 nM after 30 mins by Kinomescan method relative to control.
Assay [6] addresses Mitogen-activated protein kinase kinase kinase 15 (Homo sapiens) (UniProt Q6ZN16). Put plainly: Inhibition of wild-type human partial length MAP3K15 (T625 to L932 residues) expressed in HEK293 cells assessed as residual activity at 1000 nM after 30 mins by Kinomescan method relative to control. It counts as cell-based.
Assay [7] concerns the target Activin receptor type-2A (Homo sapiens) (UniProt P27037). Put plainly: Inhibition of wild-type human ACVR2A (V171 to T499 residues) expressed in Escherichia coli BL21 assessed as residual activity at 1000 nM after 30 mins by Kinomescan method relative to control. In outline: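 Single-point screen at a fixed 1 µM, run within a 456-kinase DiscoveRx KINOMEscan panel. Each kinase's read-out is Percent Control, i.e. signal relative to a control without compound. Hits were scored by a Percent Control < 35 cut-off, and an S(35) selectivity score was calculated across the non-mutant kinases.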

The target in assay [8] is Serine/threonine-protein kinase 35 (Homo sapiens) (UniProt Q8TDR2). Put plainly: Inhibition of wild-type human partial length STK35 (G182 to A534 residues) expressed in Escherichia coli BL21 assessed as residual activity at 1000 nM after 30 mins by Kinomescan method relative to control.
Assay [9] has as its target Serine/threonine-protein kinase tousled-like 1 (Homo sapiens) (UniProt Q9UKI8). Put plainly: Inhibition of wild-type human partial length TLK1 (K447 to A754 residues) expressed in Escherichia coli BL21 assessed as residual activity at 1000 nM after 30 mins by Kinomescan method relative to control.
In assay [10] the target is Cyclin-dependent kinase 11B (Homo sapiens) (UniProt P21127). Put plainly: Inhibition of wild-type human partial length CDK11 (M1 to N360 residues) expressed in Escherichia coli BL21 assessed as residual activity at 1000 nM after […] by Kinomescan method relative to control.
Assay [11] deals with Serine/threonine-protein kinase 17B (Homo sapiens) (UniProt O94768). Put plainly: Inhibition of wild-type human full length DRAK2 (M1 to C372 residues) expressed in Escherichia coli BL21 assessed as residual activity at 1000 nM after 30 mins by Kinomescan method relative to control. The method, boiled down:
as §1

Assay [12] deals with Serine/threonine-protein kinase BRSK1 (Homo sapiens) (UniProt Q8TDC3). Put plainly: Inhibition of wild-type human partial length BRSK1 (M1 to E754 residues) expressed in Escherichia coli BL21 assessed as residual activity at 1000 nM after 30 mins by Kinomescan method relative to control.
The target in assay [13] is SRSF protein kinase 2 (Homo sapiens) (UniProt P78362). Put plainly: Inhibition of wild-type human full length SRPK2 (M1 to S686 residues) expressed in Escherichia coli BL21 assessed as residual activity at 1000 nM after 30 mins by Kinomescan method relative to control.
Assay [14] concerns the target Ephrin type-A receptor 2 (Homo sapiens) (UniProt P29317). Put plainly: Inhibition of wild-type human partial length EPHA2 (T593 to V891 residues) expressed in Escherichia coli BL21 assessed as residual activity at 1000 nM after 30 mins by Kinomescan method relative to control.
Assay [15] addresses Serine/threonine-protein kinase RIO3 (Homo sapiens) (UniProt O14730). Put plainly: Inhibition of wild-type human full length RIOK3 (M1 to E519 residues) expressed in Escherichia coli BL21 assessed as residual activity at 1000 nM after 30 mins by Kinomescan method relative to control.
Assay [16] addresses Misshapen-like kinase 1 (Homo sapiens) (UniProt Q8N4C8). Put plainly: Inhibition of wild-type human partial length MINK (M1 to K312 residues) expressed in HEK293 cells assessed as residual activity at 1000 nM after 30 mins by Kinomescan method relative to control. It counts as cell-based.
Assay [17] deals with Dual specificity mitogen-activated protein kinase kinase 5 (Homo sapiens) (UniProt Q13163). Put plainly: Inhibition of wild-type human partial length MEK5 (L98 to P448 residues) expressed in HEK293 cells assessed as residual activity at 1000 nM after 30 mins by Kinomescan method relative to control. In kind it is cell-based.
For assay [18], the target named is Wee1-like protein kinase (Homo sapiens) (UniProt P30291). Put plainly: Inhibition of wild-type human partial length WEE1 (M291 to K575 residues) expressed in Escherichia coli BL21 assessed as residual activity at 1000 nM after 30 mins by Kinomescan method relative to control.
Assay [19] has as its target MAP kinase-activated protein kinase 5 (Homo sapiens) (UniProt Q8IW41). Put plainly: Inhibition of wild-type human partial length MAPKAPK5 (M1 to D322 residues) expressed in HEK293 cells assessed as residual activity at 1000 nM after 30 mins by Kinomescan method relative to control. In kind it is cell-based.
The test system of assay [20] is Receptor-type tyrosine-protein kinase FLT3 (Homo sapiens), P36888 [R834Q]. Put plainly: Inhibition of human partial length FLT3 R834Q mutant (V592 to Y969 residues) expressed in HEK293 cells assessed as residual activity at 1000 nM after 30 mins by Kinomescan method relative to control. In kind it is cell-based. The method, boiled down:
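KINOMEscan binding panel of 456 kinases, with the test compound at a single concentration of 1 µM. Read-out is Percent Control.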

Assay [21] addresses Cyclin-dependent kinase-like 5 (Homo sapiens) (UniProt O76039). Put plainly: Inhibition of wild-type human partial length CDKL5 (M1 to S337 residues) expressed in HEK293 cells assessed as residual activity at 1000 nM after 30 mins by Kinomescan method relative to control. It counts as cell-based.

Drawing on ChEMBL document CHEMBL4043093, “2-Oxo-3, 4-dihydropyrimido[4, 5-d]pyrimidinyl derivatives as new irreversible pan fibroblast growth factor receptor (FGFR) inhibitors” (Eur J Med Chem, 2017), this text covers Activity for 1 compound.

Sequence of Serine/threonine-protein kinase BRSK1 (Homo sapiens) (Q8TDC3 whole entry, the tested form may be a part): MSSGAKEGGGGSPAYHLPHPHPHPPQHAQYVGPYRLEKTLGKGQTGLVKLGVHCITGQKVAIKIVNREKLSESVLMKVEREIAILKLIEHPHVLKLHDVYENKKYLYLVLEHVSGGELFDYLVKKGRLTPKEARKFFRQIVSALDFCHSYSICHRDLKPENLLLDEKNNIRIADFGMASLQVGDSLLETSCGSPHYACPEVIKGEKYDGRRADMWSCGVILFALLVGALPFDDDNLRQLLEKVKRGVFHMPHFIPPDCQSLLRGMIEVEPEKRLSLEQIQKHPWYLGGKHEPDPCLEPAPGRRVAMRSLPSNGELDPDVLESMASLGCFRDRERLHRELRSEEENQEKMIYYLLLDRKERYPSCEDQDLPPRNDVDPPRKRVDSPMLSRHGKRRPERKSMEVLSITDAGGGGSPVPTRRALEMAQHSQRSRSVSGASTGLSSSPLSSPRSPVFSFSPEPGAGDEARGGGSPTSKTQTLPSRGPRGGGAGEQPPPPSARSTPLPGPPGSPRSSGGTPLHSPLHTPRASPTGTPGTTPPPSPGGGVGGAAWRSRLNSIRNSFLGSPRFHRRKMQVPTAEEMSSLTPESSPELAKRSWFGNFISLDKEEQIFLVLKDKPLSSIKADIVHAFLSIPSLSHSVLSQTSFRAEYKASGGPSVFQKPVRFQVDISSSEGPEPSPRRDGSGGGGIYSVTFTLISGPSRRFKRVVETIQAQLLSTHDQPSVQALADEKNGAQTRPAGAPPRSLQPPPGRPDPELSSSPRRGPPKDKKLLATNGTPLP
Sequence of SRSF protein kinase 2 (Homo sapiens) (P78362 whole entry, looked up, the tested form may be a part): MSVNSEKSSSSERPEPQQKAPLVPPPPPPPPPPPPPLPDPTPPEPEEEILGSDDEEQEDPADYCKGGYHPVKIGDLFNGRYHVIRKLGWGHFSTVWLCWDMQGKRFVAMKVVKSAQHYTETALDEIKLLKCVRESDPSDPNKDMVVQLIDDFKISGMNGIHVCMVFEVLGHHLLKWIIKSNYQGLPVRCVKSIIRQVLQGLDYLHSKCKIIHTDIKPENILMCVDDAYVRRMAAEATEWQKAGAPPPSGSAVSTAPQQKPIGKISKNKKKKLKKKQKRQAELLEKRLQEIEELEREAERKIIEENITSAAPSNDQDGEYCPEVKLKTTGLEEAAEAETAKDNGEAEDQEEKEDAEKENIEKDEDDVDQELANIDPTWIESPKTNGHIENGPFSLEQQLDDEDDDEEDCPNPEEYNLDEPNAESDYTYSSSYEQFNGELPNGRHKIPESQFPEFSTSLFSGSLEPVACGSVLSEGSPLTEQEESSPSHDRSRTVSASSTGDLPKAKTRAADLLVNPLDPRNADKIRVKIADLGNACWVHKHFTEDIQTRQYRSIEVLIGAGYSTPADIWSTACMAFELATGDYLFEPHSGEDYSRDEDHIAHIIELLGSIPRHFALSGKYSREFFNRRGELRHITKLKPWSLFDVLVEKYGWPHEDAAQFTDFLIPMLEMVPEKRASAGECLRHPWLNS
Sequence of Proto-oncogene tyrosine-protein kinase receptor Ret (Homo sapiens) (P07949 whole entry, the tested form may be a part): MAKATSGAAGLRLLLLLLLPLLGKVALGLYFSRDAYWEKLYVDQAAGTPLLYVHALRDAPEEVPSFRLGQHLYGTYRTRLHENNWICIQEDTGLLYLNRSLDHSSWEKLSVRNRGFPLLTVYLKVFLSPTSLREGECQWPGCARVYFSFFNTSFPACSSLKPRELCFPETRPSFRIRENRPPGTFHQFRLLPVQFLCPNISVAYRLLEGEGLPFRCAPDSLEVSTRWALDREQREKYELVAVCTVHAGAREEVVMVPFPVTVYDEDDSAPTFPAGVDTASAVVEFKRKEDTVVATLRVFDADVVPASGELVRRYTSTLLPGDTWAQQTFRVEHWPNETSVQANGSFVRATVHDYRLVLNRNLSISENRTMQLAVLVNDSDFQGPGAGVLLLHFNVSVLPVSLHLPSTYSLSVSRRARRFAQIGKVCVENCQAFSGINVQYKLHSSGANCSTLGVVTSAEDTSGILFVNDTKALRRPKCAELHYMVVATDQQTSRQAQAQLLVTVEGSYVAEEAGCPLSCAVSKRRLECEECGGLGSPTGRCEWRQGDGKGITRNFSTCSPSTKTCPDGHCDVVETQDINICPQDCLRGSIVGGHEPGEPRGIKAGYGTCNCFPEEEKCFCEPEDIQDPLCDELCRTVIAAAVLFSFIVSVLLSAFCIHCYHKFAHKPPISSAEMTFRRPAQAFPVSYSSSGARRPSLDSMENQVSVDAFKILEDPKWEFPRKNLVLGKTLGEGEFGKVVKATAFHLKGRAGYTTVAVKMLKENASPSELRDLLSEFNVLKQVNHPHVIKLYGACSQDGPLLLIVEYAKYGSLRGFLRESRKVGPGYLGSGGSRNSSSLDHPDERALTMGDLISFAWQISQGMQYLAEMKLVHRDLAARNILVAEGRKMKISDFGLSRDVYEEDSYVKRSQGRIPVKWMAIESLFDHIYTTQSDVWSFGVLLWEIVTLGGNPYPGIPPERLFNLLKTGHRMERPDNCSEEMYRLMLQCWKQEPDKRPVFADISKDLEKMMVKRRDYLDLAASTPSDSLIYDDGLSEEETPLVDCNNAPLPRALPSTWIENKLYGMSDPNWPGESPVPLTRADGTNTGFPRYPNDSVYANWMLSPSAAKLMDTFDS
Sequence of Cyclin-dependent kinase-like 5 (Homo sapiens) (O76039 whole entry, the tested form may be a part): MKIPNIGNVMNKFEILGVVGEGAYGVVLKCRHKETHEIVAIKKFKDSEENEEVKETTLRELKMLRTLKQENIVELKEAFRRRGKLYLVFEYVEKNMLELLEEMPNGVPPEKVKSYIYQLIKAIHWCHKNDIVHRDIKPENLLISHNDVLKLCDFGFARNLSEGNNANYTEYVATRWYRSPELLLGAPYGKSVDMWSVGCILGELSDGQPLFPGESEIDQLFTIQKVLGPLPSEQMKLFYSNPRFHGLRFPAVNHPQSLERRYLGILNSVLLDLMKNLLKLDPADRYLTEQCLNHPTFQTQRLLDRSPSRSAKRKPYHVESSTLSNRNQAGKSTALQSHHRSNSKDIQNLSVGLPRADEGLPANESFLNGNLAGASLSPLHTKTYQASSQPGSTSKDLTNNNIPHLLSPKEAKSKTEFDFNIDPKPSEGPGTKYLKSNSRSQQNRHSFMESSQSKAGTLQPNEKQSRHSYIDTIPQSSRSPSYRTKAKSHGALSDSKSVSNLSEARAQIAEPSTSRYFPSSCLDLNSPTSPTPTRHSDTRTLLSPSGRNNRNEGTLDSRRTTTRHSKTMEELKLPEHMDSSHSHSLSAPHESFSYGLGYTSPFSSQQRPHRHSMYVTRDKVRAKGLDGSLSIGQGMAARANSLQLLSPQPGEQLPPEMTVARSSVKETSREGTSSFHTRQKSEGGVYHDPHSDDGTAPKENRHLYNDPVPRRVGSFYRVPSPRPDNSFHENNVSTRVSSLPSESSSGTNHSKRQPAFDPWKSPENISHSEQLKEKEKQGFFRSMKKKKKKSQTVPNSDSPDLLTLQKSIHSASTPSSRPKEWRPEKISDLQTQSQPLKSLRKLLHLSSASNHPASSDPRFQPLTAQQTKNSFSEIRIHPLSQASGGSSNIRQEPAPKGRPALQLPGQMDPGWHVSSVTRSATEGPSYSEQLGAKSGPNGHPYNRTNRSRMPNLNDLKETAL
Sequence of Wee1-like protein kinase (Homo sapiens) (P30291 whole entry, looked up, the tested form may be a part): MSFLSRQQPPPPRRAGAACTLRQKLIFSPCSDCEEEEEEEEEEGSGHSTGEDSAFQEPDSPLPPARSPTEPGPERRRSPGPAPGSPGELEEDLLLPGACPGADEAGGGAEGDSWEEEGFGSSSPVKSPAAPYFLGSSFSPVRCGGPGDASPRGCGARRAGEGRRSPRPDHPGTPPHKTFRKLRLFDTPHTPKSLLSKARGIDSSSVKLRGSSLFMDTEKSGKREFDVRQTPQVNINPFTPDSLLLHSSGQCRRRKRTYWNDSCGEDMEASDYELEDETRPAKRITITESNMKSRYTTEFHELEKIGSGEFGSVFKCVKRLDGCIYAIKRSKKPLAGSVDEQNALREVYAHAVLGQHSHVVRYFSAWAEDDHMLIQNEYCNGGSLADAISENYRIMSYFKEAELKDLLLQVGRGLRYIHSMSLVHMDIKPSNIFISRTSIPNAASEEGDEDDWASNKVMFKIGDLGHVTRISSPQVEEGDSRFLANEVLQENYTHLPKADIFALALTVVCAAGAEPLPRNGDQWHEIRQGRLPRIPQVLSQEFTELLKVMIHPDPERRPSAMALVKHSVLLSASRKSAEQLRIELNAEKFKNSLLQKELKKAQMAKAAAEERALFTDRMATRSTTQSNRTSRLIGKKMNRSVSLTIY
Sequence of Tyrosine-protein kinase FRK (Homo sapiens) (P42685 whole entry, the tested form may be a part): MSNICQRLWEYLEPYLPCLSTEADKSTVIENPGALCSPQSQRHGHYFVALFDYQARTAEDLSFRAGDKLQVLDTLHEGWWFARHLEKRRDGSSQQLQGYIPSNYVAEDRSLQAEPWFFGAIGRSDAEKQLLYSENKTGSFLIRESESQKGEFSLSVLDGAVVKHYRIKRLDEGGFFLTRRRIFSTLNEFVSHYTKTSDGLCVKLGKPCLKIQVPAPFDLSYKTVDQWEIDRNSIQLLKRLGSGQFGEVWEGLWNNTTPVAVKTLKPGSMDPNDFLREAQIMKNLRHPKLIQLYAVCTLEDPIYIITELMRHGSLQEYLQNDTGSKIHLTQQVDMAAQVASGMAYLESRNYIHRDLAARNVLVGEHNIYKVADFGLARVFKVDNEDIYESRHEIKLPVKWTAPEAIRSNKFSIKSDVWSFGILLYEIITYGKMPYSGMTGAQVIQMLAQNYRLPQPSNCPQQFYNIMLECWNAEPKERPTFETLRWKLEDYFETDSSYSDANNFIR
Sequence of Serine/threonine-protein kinase 17B (Homo sapiens) (O94768 whole entry, the tested form may be a part): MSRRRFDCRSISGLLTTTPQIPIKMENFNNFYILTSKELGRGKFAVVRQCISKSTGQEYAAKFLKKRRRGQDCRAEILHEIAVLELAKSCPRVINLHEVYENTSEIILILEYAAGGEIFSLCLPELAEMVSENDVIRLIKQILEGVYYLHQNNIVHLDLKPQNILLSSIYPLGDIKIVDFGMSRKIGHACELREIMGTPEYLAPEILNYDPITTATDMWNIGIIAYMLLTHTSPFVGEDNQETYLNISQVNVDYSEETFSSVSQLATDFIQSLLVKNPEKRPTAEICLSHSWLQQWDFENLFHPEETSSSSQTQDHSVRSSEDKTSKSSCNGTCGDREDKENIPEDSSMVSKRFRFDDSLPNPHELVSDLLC

Consider `COc1cc(OC)c(Cl)c(N2Cc3cnc(Nc4ccc(F)cc4)nc3N(C3CCN(C(=O)/C=C/CN(C)C)CC3)C2=O)c1Cl`, for which the Activity is 99% in assay [1]; 82% in assay [2]; 8.1% in assay [3]; 59% in assay [4]; 100% in [5]; 100% in assay [6]. Moreover, the Activity stood at 99% in assay [7]; 100% in assay [8]; 100% in [9]; 79% in assay [10]; 99% in assay [11]; 100% in assay [12]. In addition, the Activity is 91% in assay [13]; 100% in assay [14]; 97% in assay [15]; 93% in [16]; 90% in [17]; 100% in assay [18]. The Activity in assay [19] was found to be 100%; in [20], 96%; in assay [21], 100%.
